PLC-beta3 inh: PLC-beta3 (human) inhibition, primary screen. inhibition, % at 12.2 µM. 370,000 tested, 0.18% active. Purified PLC-beta3, fluorogenic substrate, fluorescence; in the data active means inhibition above about 11%;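 further: 0% = median of compound wells on plate and 100% = full blocker control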
Target sequence (Q01970 whole entry, looked up): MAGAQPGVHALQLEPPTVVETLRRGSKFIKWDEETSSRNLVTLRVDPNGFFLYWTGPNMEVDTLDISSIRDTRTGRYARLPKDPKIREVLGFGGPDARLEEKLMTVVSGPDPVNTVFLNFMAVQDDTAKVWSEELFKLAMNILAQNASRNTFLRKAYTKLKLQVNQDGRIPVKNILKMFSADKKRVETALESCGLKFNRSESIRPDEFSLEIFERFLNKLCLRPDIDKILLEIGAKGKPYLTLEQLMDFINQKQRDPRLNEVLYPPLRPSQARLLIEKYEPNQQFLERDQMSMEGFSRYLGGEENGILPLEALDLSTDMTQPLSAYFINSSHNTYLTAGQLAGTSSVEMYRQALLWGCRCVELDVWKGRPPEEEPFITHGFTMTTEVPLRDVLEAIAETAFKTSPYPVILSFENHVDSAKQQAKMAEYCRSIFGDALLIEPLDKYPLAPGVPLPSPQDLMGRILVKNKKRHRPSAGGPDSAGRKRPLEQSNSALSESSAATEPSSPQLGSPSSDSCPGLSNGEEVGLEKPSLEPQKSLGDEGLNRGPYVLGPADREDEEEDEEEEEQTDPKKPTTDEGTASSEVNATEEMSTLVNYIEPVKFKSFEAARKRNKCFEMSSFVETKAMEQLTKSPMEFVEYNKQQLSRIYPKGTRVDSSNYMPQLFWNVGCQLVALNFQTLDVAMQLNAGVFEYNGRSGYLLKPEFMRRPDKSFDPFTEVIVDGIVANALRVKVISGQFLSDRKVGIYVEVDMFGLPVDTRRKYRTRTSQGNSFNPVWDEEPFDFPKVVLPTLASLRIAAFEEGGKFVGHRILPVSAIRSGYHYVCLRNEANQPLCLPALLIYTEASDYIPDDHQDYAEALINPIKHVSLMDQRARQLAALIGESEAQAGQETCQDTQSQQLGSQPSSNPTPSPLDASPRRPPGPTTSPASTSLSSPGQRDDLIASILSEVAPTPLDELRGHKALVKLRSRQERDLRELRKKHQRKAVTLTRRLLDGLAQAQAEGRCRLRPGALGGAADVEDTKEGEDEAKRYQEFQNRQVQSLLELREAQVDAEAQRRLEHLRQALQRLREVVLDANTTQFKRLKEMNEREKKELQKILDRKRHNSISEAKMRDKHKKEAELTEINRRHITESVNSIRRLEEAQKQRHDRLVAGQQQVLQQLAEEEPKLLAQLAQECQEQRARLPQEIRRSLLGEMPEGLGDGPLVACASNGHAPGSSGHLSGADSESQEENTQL
Rpn11 inh: Rpn11 (human) deubiquitinase inhibition; human 26S proteasome, Ub4-pepOG fluorescence polarization; 20S core pre-blocked with epoxomicin; 360,000 tested, 0.59% active; inhibition, % at 20 µM; AID 588493; O00487;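 active means inhibition at 20 µM, scaled to each plate's controls, above about 33%, limit read from the data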
UCH37 inh: human UCH37 deubiquitinating enzyme inhibition; Q9Y5K5; purified proteasome/UCH37, Ub-AMC cleavage fluorescence; inhibition, % (no concentration beside the values); 330,000 tested, 0.33% active;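 active means mean inhibition over replicate wells above about 20%, limit read from the data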;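 further: 0% = compound-free wells with enzyme and 100% = wells lacking proteasome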
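Schedule: 30 min plus 25 min, room temperature / Material: human UCH37 within purified proteasomes / Technique: AMC fluorescence intensity at 355/460 nm / Buffer or medium: pH 7.4 Tris-HCl (50 mM) with ovalbumin, ATP-MgCl2, DTT / Controls: wells without proteasome as full block, compound-free enzyme plus substrate as uninhibited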
PLC-gamma1 inh: PLC-gamma1 (human) inhibition, primary screen; P19174; purified PLC-gamma1, fluorogenic substrate, fluorescence; inhibition, % at 12.2 µM; 370,000 tested, 0.84% active; in the data active means inhibition above about 9.5%
UCH37 reconfirm: UCH37 Ub-AMC cleavage inhibition, confirmed. Proteasome-bound UCH37, Ub-AMC cleavage fluorescence. inhibition, % at 20 µM. 480 tested, 27% active. AID 624100. shares compounds with UCH37 inh;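 active means average inhibition over replicates above about 50%, so the earlier screening hit is confirmed, limit read from the data; inactive means the rest, counted as false positives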;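 further: based on cleavage rate fitted by regression over a 30 min kinetic read; 0% = proteasome plus Ub-AMC and 100% = Ub-AMC without proteasome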
The depositor's hits bear a star; · = no result shown. Most compounds without a hit are left out; they make up all but 1.7% or so of the library.

SMILES	PLC-beta3 inh	Rpn11 inh	UCH37 inh	PLC-gamma1 inh	UCH37 reconfirm
CC(=O)N(C1=C(N)C(=O)c2ccccc2C1=O)C(C)C	-8	5	26*	-2	20
CC[C@]12c3[nH]c4cc(-c5ccco5)ccc4c3CCN1C(=O)[C@@H](CC(=O)NCCC1=CCCCC1)C[C@@H]2C(=O)N1CCN(C(=O)c2ccco2)CC1	·	31	-9	·	·
O=C(CNC(=O)c1ccccc1F)OCC(=O)N1CCCc2ccccc21	4	-148	1	4	·
COc1ccc(NC(=O)c2ccc(Br)o2)cc1	3	-4	40*	0	2
O=C(CN1CCN(Cc2ccc(Cl)cc2)C1=O)NCCCN1CCN(c2ccc(F)cc2)CC1	3	-8	-2	0	·
CCCNC(=O)COC(=O)C1CCN(S(=O)(=O)c2ccc3c(c2)OCCO3)CC1	0	3	0	1	·
CC(NC(=O)COC(=O)c1ccc([N+](=O)[O-])s1)c1ccccc1 (stereo not drawn)	4	2	33*	4	12
Cc1ccc(NC2=C(N3CCOCC3)C(=O)c3ccccc3C2=O)cc1	-4	8	28*	1	26
O=C(c1cc(-c2ccccc2)nn1-c1ccccc1)N1CCN(S(=O)(=O)c2ccc(F)cc2)CC1	-11	-1	3	7	·
O=[N+]([O-])c1cc(F)c2cccnc2c1O	-3	-3	29*	3	48
O=C(O)c1ccccc1NS(=O)(=O)c1ccc(NN=Cc2cccc(O)c2O)c([N+](=O)[O-])c1	·	·	32*	·	40
O=C(CSc1nc2ccccc2[nH]1)NN=Cc1ccco1	·	·	5	·	·
CCN(CC)C(=O)c1ccc(/C=C/c2c[nH]c3ccccc23)[n+](C)c1	-81	·	29*	-62	33
NC(=O)CC(NC(=O)Cc1ccc(Br)cc1)c1ccc(NCCOc2ccccc2)c([N+](=O)[O-])c1 (stereo not drawn)	1	19	36*	2	15
O=[N+]([O-])c1cc(Cl)c2cccnc2c1O	-2	1	16	0	·
O=C(COC(=O)c1ccc([N+](=O)[O-])s1)NC(=O)NCc1ccccc1	0	-1	67*	0	10
CC(C)n1cc(/C=C/c2cc[n+](C)cc2)c2ccccc21	-205	·	28*	-182	19
COc1cc(C=Nn2cnnc2-n2nc(C)cc2C)cc([N+](=O)[O-])c1O	·	·	29*	·	25
O=C(O)c1ccc(NC2=C(N3CCOCC3)C(=O)c3ccccc3C2=O)cc1	1	6	34*	5	18
CC1(C)Cc2ccccc2C(C(=NNc2cccc(Cl)c2)C(N)=O)=N1	·	·	1	·	·
CC(C)COC(=O)n1c(SCC(N)=O)nc2ccccc21	6	-8	7	-1	·
CCCOc1ccc(/C(O)=C2/C(=O)C(=O)N(CCN(C)C)C2c2ccc(O)c(OC)c2)cc1 (stereo not drawn)	·	-3	22*	·	-6
CC1(C)CCCC2=C1CC1C(=O)N(Cc3cccnc3)C(=O)C1C2 (stereo not drawn)	-10	1	39*	-10	46
COc1ccc2[nH]cc(C=O)c2c1	-1	-3	2	-2	·
CC(Sc1nnc(-c2cccnc2)n1N)C(=O)NCCC1=CCCCC1 (stereo not drawn)	-4	-9	63*	8	52*
SMILES	PLC-beta3 inh	Rpn11 inh	UCH37 inh	PLC-gamma1 inh	UCH37 reconfirm
O=c1c2ccccc2c2ccccc2c(=O)n1CC1CCCO1 (stereo not drawn)	-1	0	-1	2	·
CCC(C)(C)c1ccc(OCCCC[n+]2cccc(C)c2C)c(C(C)(C)CC)c1	-2	3	38*	2	59*
C[C@H](NC(=O)c1nc[nH]c1C(=O)N[C@@H](C)C(=O)OC(C)(C)C)C(=O)OCc1ccccc1	4	-2	35*	2	-30
O=[N+]([O-])c1cc([N+](=O)[O-])c2oc(-c3ccccc3)c(Br)c2c1O	·	-5	27*	·	71*
COc1ccccc1C=NNC(=O)c1ccc(C)nc1	·	·	3	·	·
CCOC(=O)N1CCN(C2=C(NS(=O)(=O)c3ccc(C)cc3)C(=O)c3ccccc3C2=O)CC1	-6	8	42*	-3	53*
COc1ccc(CCNC(=O)C2CCCN(c3nc4ccccc4s3)C2)cc1OC (stereo not drawn)	-5	4	-229	1	·
Cc1ccc(NC2=CC(=O)C(=O)c3ccccc32)cc1	-10	3	46*	6	55*
CC(=O)Nc1ccc(SCC(=O)c2cc(C)n(C)c2C)cc1	-1	-1	43*	0	-3
COc1cc(/C=C2\CC/C(=C\c3cc(OC)c(OC)c(OC)c3)C2=O)cc(OC)c1OC	-39	12	·	-31	·
N#Cc1cnn(Cc2ccccc2)c1N=CN1CCOCC1	·	·	-2	·	·
Cc1cccn2c(C=NOCc3cccc(F)c3)c(-c3ccc(Cl)cc3)nc12	·	·	-36	·	·
c1ccc(N(c2ccccc2)c2nc(-n3ccnc3)nc(-n3ccnc3)n2)cc1	-1	0	2	0	·
CNC(=S)NN=Cc1c(Cl)cccc1Cl	·	·	4	·	·
O=C(NN=Cc1ccccc1Cl)c1ccc(F)cc1	·	·	5	·	·
O=S(=O)(O)c1cccc2c(N=Nc3ccc(O)c4ncccc34)cccc12	·	38	36*	·	39
COC1=C(c2ccccc2)C(=O)c2ccccc2C1=O	-4	-13	27*	-5	33
S=c1[nH]nc(-c2ccncc2)n1N=C/C=C/c1ccco1	·	·	15	·	·
CCOc1cc(C(c2c(C)[nH][nH]c2=O)c2c(C)[nH][nH]c2=O)ccc1O	9	12	58*	6	40
CC(=O)c1ccc(NC2=C(N3CCOCC3)C(=O)c3ccccc3C2=O)cc1	-11	5	32*	-5	51*
CCc1c(C(=O)NN=Cc2ccc(OCc3ccc(F)cc3)c(OC)c2)nnn1-c1nonc1N	·	·	-11	·	·
O=C(CN1c2ccccc2Sc2ccccc21)NN=Cc1ccccc1	·	·	5	·	·
COc1ccc(C2/C(=C(\O)c3ccc(OC)c(Cl)c3)C(=O)C(=O)N2CCN(C)C)cc1 (stereo not drawn)	1	0	34*	2	14
C=CCOc1ccc(C=NNc2ccc(S(=O)(=O)Nc3ccccc3C(=O)O)cc2[N+](=O)[O-])cc1OC	-5	-2	86*	1	83*
CCNc1ccc(Br)cc(C(=O)/C=C/c2ccc(Cl)cc2)c1=O	·	31	3	·	·
SMILES	PLC-beta3 inh	Rpn11 inh	UCH37 inh	PLC-gamma1 inh	UCH37 reconfirm
Cc1cc(C(=O)NN=Cc2cc(C(C)(C)C)c(O)c(C(C)(C)C)c2)n[nH]1	·	·	2	·	·
Cc1[nH]n(-c2cccc3ccccc23)c(=O)c1C=Nc1sc2c(c1C#N)CCC2	·	·	10	·	·
NC(=O)C1CCN(C2=C(NS(=O)(=O)c3ccc(Cl)cc3)C(=O)c3ccccc3C2=O)CC1	-12	-4	33*	-3	30
COc1cc(NC(=S)NC2CC(C)(C)NC(C)(C)C2)c(OC)cc1Cl	4	0	39*	5	6
CCc1nc2c(OC)cccn2c1N(C)C(=O)c1ccccc1F	-6	-5	·	-11	·
COc1ccc(C=NNC(=O)c2cccc(S(=O)(=O)N3CCCC3)c2)cc1O	·	·	8	·	·

Assay outcomes as filed in PubChem BioAssay.
